Compound activity deposited in PubChem BioAssay by The Scripps Research Institute Molecular Screening Center.
Wee1 stabilizer: blocks degradation of human Wee1 kinase; 220,000 compounds, 1.2% hits; reporter increase, % at 5 µM; P30291; HeLa Luc-Wee1K328M stability, luciferase luminescence; 100% = proteasome inhibitor MG132 effect;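 active means activation above the mean of all tested compounds plus 3 SD, set per screening run, cut at about 8.8% in these data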;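 further: cells exposed to compound for 20 h before luminescence read; 0% = DMSO alone and 100% = MG132 at 30 µM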
Target sequence (P30291 whole entry K328M): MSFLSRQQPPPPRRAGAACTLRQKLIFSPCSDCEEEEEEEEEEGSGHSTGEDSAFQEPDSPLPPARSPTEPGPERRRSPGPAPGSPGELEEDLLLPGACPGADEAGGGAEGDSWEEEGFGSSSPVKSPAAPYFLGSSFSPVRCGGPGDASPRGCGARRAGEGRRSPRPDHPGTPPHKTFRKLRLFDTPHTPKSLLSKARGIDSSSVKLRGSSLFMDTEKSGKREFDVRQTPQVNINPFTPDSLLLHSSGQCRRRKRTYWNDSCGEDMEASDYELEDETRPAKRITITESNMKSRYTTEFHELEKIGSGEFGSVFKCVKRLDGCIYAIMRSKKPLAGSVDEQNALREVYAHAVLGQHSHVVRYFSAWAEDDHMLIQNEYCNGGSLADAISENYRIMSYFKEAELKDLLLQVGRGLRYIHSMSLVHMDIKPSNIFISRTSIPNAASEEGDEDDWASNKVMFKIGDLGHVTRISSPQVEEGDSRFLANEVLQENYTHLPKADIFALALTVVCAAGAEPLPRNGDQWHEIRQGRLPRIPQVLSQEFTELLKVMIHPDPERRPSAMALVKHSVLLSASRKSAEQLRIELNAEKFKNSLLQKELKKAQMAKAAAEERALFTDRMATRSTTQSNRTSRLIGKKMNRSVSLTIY
NPY-Y2 antag: blocks the human neuropeptide Y Y2 receptor | AID 793 | 140,000 compounds, 0.99% hits | inhibition, % at 2.7 µM | P49146 | NPY-Y2 expressing cells, antagonist mode; in the data active means inhibition above about 17%;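 further: 0% = vehicle with agonist challenge and 100% = reference antagonist with challenge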
NPY-Y2 PAM-ag: potentiators or agonists of human neuropeptide Y receptor Y2. cells expressing NPY-Y2, potentiator/agonist read-out. activation, % at 3.6 µM. 220,000 compounds, 0.45% hits. AID 1359; in the data active means activation above about 27%;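 further: cells stimulated with NPY near EC25 plus isoproterenol at EC100; 0% = vehicle plus submaximal agonist and 100% = vehicle plus saturating agonist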
Hsp70 activator: Hsp70 transcriptional activation, primary screen; HeLa Hsp70 promoter luciferase reporter, luminescence; scaled: vehicle 0, proteasome-inhibitor control 100%; activation, % at 10 µM; 200,000 compounds, 0.04% hits; AID 1203;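 active means activation above the mean across all tested compounds plus 3 SD, cutoff set per campaign, cut at about 5.5% in these data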;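 further: 100% = MG132 at 30 µM as the positive control and 0% = DMSO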
NPY-Y1 PAM-ag: potentiators or agonists of human neuropeptide Y receptor Y1. P25929. NPY-Y1 expressing cells, potentiator/agonist activation. activation, % at 3.6 µM. 220,000 compounds, 0.37% hits. AID 1304; in the data active means activation above about 33%, passing the limit was not always enough;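 further: cells stimulated with NPY at EC10 then isoproterenol at EC100; 0% = low agonist plus stimulus and 100% = saturating agonist plus stimulus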
NPY-Y1 antag: blocks the human neuropeptide Y Y1 receptor | HEK293-CNG Y1 cells, membrane potential fluorescence; NPY at EC95, then isoproterenol | 200,000 compounds, 1% hits | P25929 | inhibition, % at 3.6 µM;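 active means inhibition above the campaign mean inhibition of all tested compounds plus 3 SD, cut at about 20% in these data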;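 further: 0% = DMSO wells given NPY plus isoproterenol and 100% = isoproterenol alone without NPY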
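material = HEK293 cells with Y1 receptor plus CNG channel | also added = NPY 25 nM then isoproterenol 1 µM plus Ro 20-1724 25 µM | schedule = dye 3 h, compound 60 min room temperature, stimulation 45 min | measured by = membrane potential fluorescence | benchmarks = high control isoproterenol alone, low control NPY with isoproterenol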
NPY1 antag ctr: counter-screen for NPY-Y2 antagonists: human NPY-Y1 antagonism. shares compounds with NPY-Y2 antag. cell-based NPY-Y1 antagonism counterscreen. inhibition, % at 3.6 µM. 710 compounds, 19% hits. AID 1256;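 further: cells challenged with NPY then isoproterenol with cAMP sensed through a CNG channel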
NPY-Y2 ant conf: confirmation of human neuropeptide Y receptor Y2 antagonists; inhibition, % at 2.8 µM; HEK293 NPY-Y2 CNG channel, membrane potential fluorescence; shares compounds with NPY-Y2 antag; AID 1257; 710 compounds, 32% hits;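 active means mean inhibition of triplicate wells above the hit cutoff set in the primary screen, cut at about 17% in these data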;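 further: 0% = DMSO with NPY challenge and 100% = BIIE0246 high control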
NPY-Y1 ant conf: human NPY-Y1 antagonism, confirmation | shares compounds with NPY-Y1 antag | HEK293-CNG NPY-Y1, membrane potential fluorescence, cAMP; NPY challenge against isoproterenol-raised cAMP | inhibition, % at 3.6 µM | 1,200 compounds, 21% hits | AID 1254;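 further: 0% = vehicle with agonist plus stimulus and 100% = stimulus alone without agonist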
NPY-Y2 antag ct: counter-screen for NPY-Y1 antagonists: human NPY-Y2 antagonism. shares compounds with NPY-Y1 antag. HEK293 NPY-Y2 CNG membrane potential fluorescence; cells given NPY, then isoproterenol. inhibition, % at 3.6 µM. 1,200 compounds, 28% hits. AID 1255; in the data active means inhibition above about 17%;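 further: 0% = DMSO with agonist challenge and 100% = reference antagonist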
Wee1 stab conf: human Wee1 degradation inhibition, confirmation; shares compounds with Wee1 stabilizer; HeLa Luc-Wee1K328M degradation, luminescence; vehicle 0%, proteasome-blocked wells 100%; activation, % at 5 µM; 1,100 compounds, 4% hits; AID 1410; in the data active means activation above about 8.9%
Active calls of the source: *; . = no result shown. In the library only some 3% were active in any assay of this set; here they are far more common. Unless noted, no stated cut-off is given here; in the data, active means inhibition above about 20%; inactive means the rest.

SMILES | Wee1 stabilizer | NPY-Y2 antag | NPY-Y2 PAM-ag | Hsp70 activator | NPY-Y1 PAM-ag | NPY-Y1 antag | NPY-Y1 ant conf | NPY-Y2 antag ct | others
Cc1nc2ccc(F)cc2cc1C(=O)Nc1ccc(Cl)c(Cl)c1 | 15* | 23* | -12 | 0 | -3 | 6 | . | . | NPY1 antag ctr=14;NPY-Y2 ant conf=31*;Wee1 stab conf=0
O=C(O)CCC(=O)N1CN2CN(C(=O)CCC(=O)O)CC([N+](=O)[O-])(C2)C1 | 2 | . | 7 | . | 16 | . | . | .
CCCCNC(=O)c1onc(CSc2ccc(C)c(C)c2)c1C(=O)O | 0 | 13 | -38 | 0 | -49 | 15 | . | .
Cc1ccc(-c2nc(=S)c3c(n2Cc2ccco2)CC(C)(C)OC3)cc1 | 13* | 18* | 1 | -1 | -12 | 17 | . | . | NPY1 antag ctr=21*;NPY-Y2 ant conf=8;Wee1 stab conf=1
Nc1ccc(C(O)(C(F)(F)F)C(F)(F)F)cc1 | 1 | 2 | 5 | 0 | -5 | -2 | . | .
CC(C)c1ccc2[nH]c(O)c(N=NC(=O)c3cccc(S(=O)(=O)Nc4ccc(Cl)cc4)c3)c2c1 | 3 | . | 18 | 0 | 5 | 0 | . | .
COc1ccc(C(=O)NC(=S)Nc2ccc(NC(=O)c3ccco3)cc2)cc1[N+](=O)[O-] | -3 | 19* | 10 | 0 | 8 | 2 | . | . | NPY1 antag ctr=52*;NPY-Y2 ant conf=88*
Fc1cccc(Cc2noc(CN3CCN(C4CCc5ccccc5C4)CC3)n2)c1 (stereo not given) | -2 | . | -20 | 0 | -15 | 24* | 17 | 13
COc1ccc(CCNC(=O)CSc2nc(O)c(CC(C)C)c(=O)[nH]2)cc1OC | 0 | 17* | 6 | 0 | 4 | -2 | . | . | NPY1 antag ctr=2;NPY-Y2 ant conf=2
Nc1c(C(=O)Nc2ccccc2)sc2nc3c(c(-c4ccco4)c12)CCCC3 | 4 | 0 | -16 | 0 | -50 | 6 | . | .
O=C(CSCc1nc2ccccc2[nH]1)N1CCN(c2cccc(Cl)c2)CC1 | 1 | -2 | -17 | 0 | -8 | 21* | 4 | 4
NC(=O)Nc1ccc(C(=O)OCC(=O)Nc2cccc(S(=O)(=O)NC3=NCCCCC3)c2)cc1 | -1 | . | 3 | . | -2 | . | . | .
Nc1ncc(Br)cc1Br | -1 | 3 | 3 | 0 | -21 | 2 | . | .
COc1ccc(NC(=O)CN2C(=O)N(C)Cc3ccccc32)c(C)c1 | 0 | . | -3 | 0 | 2 | 0 | . | .
CC(NC(=O)CNC(=S)N(Cc1cccs1)C1CCCC1)c1ccccc1 (stereo not given) | 8 | . | 8 | 0 | 10 | 10 | . | .
O=C(CN1CCN(S(=O)(=O)c2ccc(Br)cc2)CC1)N/N=C/c1ccc(Cl)c([N+](=O)[O-])c1 | 7 | -1 | 4 | 0 | -3 | -5 | . | .
O=Cc1cc2ccccc2nc1SCc1ccc(Cl)c(Cl)c1 | 3 | 1 | 0 | 0 | 2 | 6 | . | .
O=C(O)c1[nH]c2ccc([N+](=O)[O-])cc2c1-c1ccccc1 | 4 | . | 3 | . | 1 | . | . | .
O=C(CCS(=O)(=O)c1ccc(Br)s1)Nc1ccccc1Br | -3 | . | -7 | 1 | -9 | -3 | . | .
Nc1cc(C(=O)OCC(=O)NCc2ccco2)ccc1Cl | 2 | 0 | -17 | 0 | -14 | 6 | . | .
O=C(O)c1nn(-c2ccccc2)nc1-c1nn(-c2ccccc2)nc1C(=O)O | 3 | 9 | -19 | 0 | -33 | 31* | 10 | 10
CCOC(=O)c1c(-c2ccccc2)csc1NC(=O)CSc1nc(N)cc(N)n1 | 3 | -1 | 1 | 0 | 0 | -1 | . | .
CC1(C)C2CCC1(C)C(OCC[N+](C)(C)CC(=O)OC1CCCCC1)C2 (stereo not given) | 1 | 2 | 2 | 0 | -47 | 24* | 10 | 14
COc1ccc(CNC(=O)CS(=O)CC(=O)O)cc1OC (stereo not given) | -1 | . | 8 | 0 | -14 | -1 | . | .
COc1cc2cc(C)nc(Cc3cccc4ccccc34)c2cc1OC | -1 | 16 | -39 | 0 | -35 | 27* | 9 | 13
SMILES | Wee1 stabilizer | NPY-Y2 antag | NPY-Y2 PAM-ag | Hsp70 activator | NPY-Y1 PAM-ag | NPY-Y1 antag | NPY-Y1 ant conf | NPY-Y2 antag ct | others
CCN(CC)c1ccc(S(=O)(=O)N2CCOCC2)cc1NC(=O)CN1CCc2ccccc2C1 | 1 | . | 10 | 0 | 23 | 23* | 2 | 8
C=CCN(CC=C)C(=S)NCCc1ccc(OC)c(OC)c1 | 0 | 4 | 13 | 0 | -6 | -2 | . | .
CC1CCCN(C(=O)CSc2cnc3ccccc3n2)C1 (stereo not given) | 0 | 8 | -13 | 0 | -16 | 1 | . | .
COc1cccc(-c2cc(C(=O)N3CCN(C(c4ccccc4)c4ccccc4)CC3)no2)c1 | -2 | 7 | -6 | 0 | -31 | 24* | 7 | 8
CCCCCCCCCn1c2c(c(=N)c3c1CCC3)CCCC2 | 11* | . | -40 | 0 | -78 | 58* | 102* | 79* | Wee1 stab conf=0
CCN1/C(=C/C=C/c2oc3ccc4ccccc4c3[n+]2CC)Oc2ccc3ccccc3c21 | 0 | . | -28 | 0 | -24 | 35* | 30* | 30*
NS(=O)(=O)c1ccc(CCNC(=O)CSc2nnc3ccccn23)cc1 | 0 | . | 9 | 0 | -14 | -5 | . | .
Cc1ccc2cc3cc(C(=O)NCCCN4CCc5ccccc5C4)oc3nc2c1 | -1 | 8 | -33 | 0 | -98 | 21* | 3 | 3
Cc1cc(N=Cc2c(O)n(-c3cccc(Cl)c3)c(=O)c3ccccc23)no1 | 7 | 1 | 0 | 0 | -6 | -1 | . | .
Cc1cc(C(=O)CSc2nc3ccccc3[nH]2)c(C)n1CC1CCCO1 (stereo not given) | 2 | 5 | 9 | -1 | -45 | 26* | 42* | 16
CN(c1ccccc1)P(=O)(N(C)c1ccccc1)N(C)c1ccccc1 | -1 | . | 12 | 0 | -23 | 34* | 30* | 20*
Cc1ccc(C(C(=O)NC2CCCC2)N(C(=O)Cc2cccs2)c2ccc(C)c(C)c2)o1 (stereo not given) | 1 | 24* | -7 | 0 | -26 | 18 | . | . | NPY1 antag ctr=14;NPY-Y2 ant conf=9
COc1ccc(CN2C(=O)c3ccccc3C2C(=O)NC2CCC(C)CC2)c(OC)c1 (stereo not given) | -1 | . | -20 | 0 | -1 | 23* | 3 | 5
